{"source": "paper PMC9050161", "about": "(RSC Advances, 2020)", "key": {"[1]": {"molecular_target": "CYP1A1 (Homo sapiens, UniProt P04798)", "sequence (P04798 whole entry)": "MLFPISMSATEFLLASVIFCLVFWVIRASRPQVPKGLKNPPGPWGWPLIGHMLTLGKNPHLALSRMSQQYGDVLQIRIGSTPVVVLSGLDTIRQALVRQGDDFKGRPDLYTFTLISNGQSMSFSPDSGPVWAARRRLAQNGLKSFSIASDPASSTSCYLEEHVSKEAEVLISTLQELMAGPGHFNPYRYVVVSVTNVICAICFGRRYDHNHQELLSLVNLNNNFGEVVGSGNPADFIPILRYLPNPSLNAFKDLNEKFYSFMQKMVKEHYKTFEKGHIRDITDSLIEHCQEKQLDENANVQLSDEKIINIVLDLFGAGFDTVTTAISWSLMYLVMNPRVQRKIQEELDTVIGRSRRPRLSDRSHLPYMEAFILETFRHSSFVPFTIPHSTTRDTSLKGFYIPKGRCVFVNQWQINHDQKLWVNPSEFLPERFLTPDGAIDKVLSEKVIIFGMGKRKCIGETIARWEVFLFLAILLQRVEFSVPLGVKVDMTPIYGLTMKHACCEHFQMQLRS", "assay": "Inhibition of CYP1A1", "type": "biochemical", "summary_of_the_method": "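Recombinant human CYPs at 0.05 mg mL−1 protein, each with its probe substrate near Km: ethoxyresorufin 1 μM (CYP1A1), phenacetin 100 μM (CYP1A2), nifedipine 40 μM (CYP3A4, 3A5). Incubated at 37 °C without (control) or with test compound at 1, 10 and 100 μM. Supernatant analysed by UHPLC-TQD-MS; activity relative to control; triplicate.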"}, "[2]": {"molecular_target": "CYP2C19 (Homo sapiens, UniProt P33261)", "sequence (P33261 whole entry)": "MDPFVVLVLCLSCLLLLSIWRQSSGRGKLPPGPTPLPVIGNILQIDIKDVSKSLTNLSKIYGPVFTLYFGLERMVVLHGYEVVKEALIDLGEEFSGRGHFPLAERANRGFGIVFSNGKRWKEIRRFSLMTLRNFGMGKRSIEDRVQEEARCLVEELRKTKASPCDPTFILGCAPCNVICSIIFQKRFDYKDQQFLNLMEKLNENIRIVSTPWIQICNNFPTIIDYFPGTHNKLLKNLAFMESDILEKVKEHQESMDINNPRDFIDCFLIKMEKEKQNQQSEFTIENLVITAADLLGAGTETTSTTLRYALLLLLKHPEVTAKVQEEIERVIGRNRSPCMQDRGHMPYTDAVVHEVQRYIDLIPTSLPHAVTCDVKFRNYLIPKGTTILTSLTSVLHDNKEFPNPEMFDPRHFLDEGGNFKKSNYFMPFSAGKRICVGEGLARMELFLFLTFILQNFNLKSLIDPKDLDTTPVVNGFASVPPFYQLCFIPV", "assay": "Inhibition of CYP2C19", "type": "biochemical", "summary_of_the_method": "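Recombinant human CYPs at 0.1 mg mL−1 protein, each with its probe substrate near Km: coumarin 100 μM (2A6), bupropion 100 μM (2B6), paclitaxel 60 μM (2C8), tolbutamide 200 μM (2C9), mephenytoin 100 μM (2C19), chlorzoxazone 200 μM (2E1). Incubated at 37 °C with or without test compound at 1, 10 or 100 μM. UHPLC-TQD-MS read-out; triplicate.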"}}}
{"smiles": "Oc1cccc(-c2nc(N3CCOCC3)c3oc4ncccc4c3n2)c1", "note": "[PI-103]", "values": [{"measurement": "IC50", "setting": "[1]", "value": "16800 ± 1760", "unit": "nM"}, {"measurement": "residual activity", "setting": "[1]; CYP1A1, 100 μM PI-103", "value": "21.39 % of the negative control"}, {"measurement": "IC50", "setting": "[2]", "value": "590 ± 60", "unit": "nM"}, {"measurement": "Ki", "setting": "[2]", "value": "530 ± 30", "unit": "nM"}, {"measurement": "residual activity", "setting": "[2]; CYP2C19, 100 μM PI-103", "value": "14.67 % of the negative control"}, {"measurement": "Type of inhibition", "setting": "[2]; CYP2C19, mephenytoin", "value": "Noncompetitive"}]}
